From ChEMBL document CHEMBL1275459 (2008)
Values after ≈ are worked out from the molar mass of the structure shown.

Experiments:
[1] = tested on: Klebsiella pneumoniae; assay: Antimicrobial activity against ciprofloxacin-resistant Klebsiella pneumoniae isolate 95 harboring GyrA Ser83Leu, Asp78Asn, Ala171Ser and Val198Ile mutant gene by agar dilution method; format: functional
[2] = tested on: Klebsiella pneumoniae; assay: Antimicrobial activity against ciprofloxacin-resistant Klebsiella pneumoniae isolate 863 harboring GyrA Ser83Leu, Asp78Asn, Ala171Ser and Val198Ile mutant gene by agar dilution method; format: functional
[3] = tested on: Klebsiella pneumoniae; assay: Antimicrobial activity against ciprofloxacin-resistant Klebsiella pneumoniae isolate 149 harboring GyrA Ser83Leu, Asp78Asn, Ala171Ser and Val198Ile mutant gene by agar dilution method; format: functional
[4] = tested on: Klebsiella pneumoniae; assay: Antimicrobial activity against ciprofloxacin-resistant Klebsiella pneumoniae isolate 103 harboring GyrA Ser83Leu, Asp78Asn, Ala171Ser and Val198Ile mutant gene by agar dilution method; format: functional
[5] = tested on: Klebsiella pneumoniae; assay: Antimicrobial activity against ciprofloxacin-resistant Klebsiella pneumoniae isolate 663 harboring GyrA Ser83Leu, Asp78Asn, Ala171Ser and Val198Ile mutant gene by agar dilution method; format: functional
[6] = tested on: Klebsiella pneumoniae; assay: Antimicrobial activity against ciprofloxacin-resistant Klebsiella pneumoniae isolate 94 harboring GyrA Ser83Leu, Asp78Asn, Ala171Ser and Val198Ile mutant gene by agar dilution method; format: functional
[7] = tested on: Klebsiella pneumoniae; assay: Antimicrobial activity against ciprofloxacin-resistant Klebsiella pneumoniae isolate 779 harboring GyrA Ser83Leu, Asp78Asn, Ala171Ser and Val198Ile mutant gene by agar dilution method; format: functional
[8] = tested on: Klebsiella pneumoniae; assay: Antimicrobial activity against ciprofloxacin-resistant Klebsiella pneumoniae isolate 234 harboring GyrA Ser83Leu, Asp78Asn, Ala171Ser and Val198Ile mutant gene by agar dilution method; format: functional
[9] = tested on: Klebsiella pneumoniae; assay: Antimicrobial activity against ciprofloxacin-resistant Klebsiella pneumoniae isolate 3 harboring GyrA Ser83Leu, Asp78Asn, Ala171Ser and Val198Ile mutant gene by agar dilution method; format: functional
[10] = tested on: Klebsiella pneumoniae; assay: Antimicrobial activity against ciprofloxacin-resistant Klebsiella pneumoniae isolate 27 harboring GyrA Ser83Leu, Asp78Asn, Ala171Ser and Val198Ile mutant gene by agar dilution method; format: functional
[11] = tested on: Klebsiella pneumoniae; assay: Antimicrobial activity against ciprofloxacin-resistant Klebsiella pneumoniae isolate 719 harboring GyrA Ser83Leu, Asp78Asn, Ala171Ser and Val198Ile mutant gene by agar dilution method; format: functional
[12] = tested on: Klebsiella pneumoniae; assay: Antimicrobial activity against ciprofloxacin-resistant Klebsiella pneumoniae isolate 205 harboring GyrA Ser83Leu, Asp78Asn, Ala171Ser and Val198Ile mutant gene by agar dilution method; format: functional
[13] = tested on: Klebsiella pneumoniae; assay: Antimicrobial activity against ciprofloxacin-resistant Klebsiella pneumoniae isolate 769 harboring GyrA Ser83Ile and Gly177Arg mutant gene by agar dilution method; format: functional
[14] = tested on: Klebsiella pneumoniae; assay: Antimicrobial activity against ciprofloxacin-resistant Klebsiella pneumoniae isolate 828 harboring GyrA Ser83Ile and Gly177Arg mutant gene by agar dilution method; format: functional
[15] = tested on: Klebsiella pneumoniae; assay: Antimicrobial activity against ciprofloxacin-resistant Klebsiella pneumoniae isolate 827 harboring GyrA Ser83Ile mutant gene by agar dilution method; format: functional
[16] = tested on: Klebsiella pneumoniae; assay: Antimicrobial activity against ciprofloxacin-resistant Klebsiella pneumoniae isolate 772 harboring GyrA Ser83Ile mutant gene by agar dilution method; format: functional
[17] = tested on: Klebsiella pneumoniae; assay: Antimicrobial activity against ciprofloxacin-resistant Klebsiella pneumoniae isolate 721 harboring GyrA Ala171Ser, Leu187Ile and Val198Ile mutant gene by agar dilution method; format: functional
[18] = tested on: Klebsiella pneumoniae; assay: Antimicrobial activity against ciprofloxacin-resistant Klebsiella pneumoniae isolate 836 by agar dilution method; format: functional
[19] = tested on: Klebsiella pneumoniae; assay: Antimicrobial activity against ciprofloxacin-intermediate resistant Klebsiella pneumoniae isolate 753 harboring GyrA Ser83Ile mutant gene by agar dilution method; format: functional
[20] = tested on: Klebsiella pneumoniae; assay: Antimicrobial activity against ciprofloxacin-intermediate resistant Klebsiella pneumoniae isolate 21 by agar dilution method; format: functional
[21] = tested on: Klebsiella pneumoniae; assay: Antimicrobial activity against ciprofloxacin-intermediate resistant Klebsiella pneumoniae isolate 715 by agar dilution method; format: functional
[22] = tested on: Klebsiella pneumoniae; assay: Antimicrobial activity against ciprofloxacin-susceptible Klebsiella pneumoniae isolate 840 harboring GyrA Ala171Ser, Leu187Ile and Val198Ile mutant gene by agar dilution method; format: functional
[23] = tested on: Klebsiella pneumoniae; assay: Antimicrobial activity against ciprofloxacin-susceptible Klebsiella pneumoniae isolate 685 harboring GyrA Ala171Ser, Leu187Ile and Val198Ile mutant gene by agar dilution method; format: functional
[24] = tested on: Klebsiella pneumoniae; assay: Antimicrobial activity against ciprofloxacin-susceptible Klebsiella pneumoniae isolate 212 harboring GyrA Ala171Ser, Leu187Ile and Val198Ile mutant gene by agar dilution method; format: functional
[25] = tested on: Klebsiella pneumoniae; assay: Antimicrobial activity against ciprofloxacin-susceptible Klebsiella pneumoniae isolate 517 harboring GyrA Ala171Ser, Leu187Ile and Val198Ile mutant gene by agar dilution method; format: functional
[26] = tested on: Klebsiella pneumoniae; assay: Antimicrobial activity against ciprofloxacin-susceptible Klebsiella pneumoniae isolate 838 harboring GyrA Ser83Tyr, Ala171Ser, Leu187Ile and Val198Ile mutant gene by agar dilution method; format: functional
[27] = tested on: Klebsiella pneumoniae; assay: Antimicrobial activity against ciprofloxacin-susceptible Klebsiella pneumoniae isolate 49 harboring GyrA Asp87Asn, Arg154Ser and Ala171Ser mutant gene by agar dilution method; format: functional
[28] = tested on: Klebsiella pneumoniae; assay: Antimicrobial activity against ciprofloxacin-susceptible Klebsiella pneumoniae isolate 182 harboring GyrA Ser83Thr and Ala171Ser mutant gene by agar dilution method; format: functional
[29] = tested on: Klebsiella pneumoniae; assay: Antimicrobial activity against ciprofloxacin-susceptible Klebsiella pneumoniae isolate 737 harboring GyrA Ser83Leu and Val198Ile mutant gene by agar dilution method; format: functional
[30] = tested on: Klebsiella pneumoniae; assay: Antimicrobial activity against ciprofloxacin-susceptible Klebsiella pneumoniae isolate 724 harboring GyrA Ser83Ile mutant gene by agar dilution method; format: functional
[31] = tested on: Klebsiella pneumoniae; assay: Antimicrobial activity against ciprofloxacin-susceptible Klebsiella pneumoniae isolate 738 by agar dilution method; format: functional
Procedure, shortened: (§1)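 MIC read by agar dilution on Mueller-Hinton agar following CLSI (formerly NCCLS) recommendations. K. pneumoniae isolates were identified with the API 20E system and confirmed as nonduplicated by randomly amplified polymorphic DNA analysis.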

[32] = tested on: Klebsiella pneumoniae; assay: Antimicrobial activity against ciprofloxacin-susceptible Klebsiella pneumoniae isolate 577 by agar dilution method; format: functional; procedure, shortened: as §1
[33] = tested on: Klebsiella pneumoniae; assay: Antimicrobial activity against ciprofloxacin-susceptible Klebsiella pneumoniae isolate 760 by agar dilution method; format: functional
[34] = tested on: Klebsiella pneumoniae; assay: microbe, parasite or virus in culture; details: isolate 16
[35] = tested on: Klebsiella pneumoniae; assay: microbe, parasite or virus in culture; details: isolate 19
[36] = tested on: Klebsiella pneumoniae; assay: microbe, parasite or virus in culture; details: isolate 29
[37] = tested on: Klebsiella pneumoniae; assay: microbe, parasite or virus in culture; details: isolate 24
[38] = tested on: Klebsiella pneumoniae; assay: microbe, parasite or virus in culture; details: isolate 3

SMILES	MIC [1] [µg/mL]	MIC [2] [µg/mL]	MIC [3] [µg/mL]	MIC [4] [µg/mL]	MIC [5] [µg/mL]	MIC [6] [µg/mL]	MIC [7] [µg/mL]	MIC [8] [µg/mL]	MIC [9] [µg/mL]	MIC [10] [µg/mL]	MIC [11] [µg/mL]	MIC [12] [µg/mL]	MIC [13] [µg/mL]	MIC [14] [µg/mL]	MIC [15] [µg/mL]	MIC [16] [µg/mL]	MIC [17] [µg/mL]	MIC [18] [µg/mL]	MIC [19] [µg/mL]	MIC [20] [µg/mL]	further results
CCn1cc(C(=O)O)c(=O)c2ccc(C)nc21 [NALIDIXIC ACID]	> 512	> 512	> 512	> 512	> 512	> 512	> 512	> 512	> 512	> 512	> 512	> 512	> 512	> 512	> 512	> 512	> 512	> 512	> 512	16 (≈ 68.9 µM)	MIC [21]: 16 µg/mL (≈ 68.9 µM); MIC [22]: 16 µg/mL (≈ 68.9 µM); MIC [23]: > 512 µg/mL; MIC [24]: 16 µg/mL (≈ 68.9 µM); MIC [25]: 8 µg/mL (≈ 34.4 µM); MIC [26]: 256 µg/mL (≈ 1100 µM); MIC [27]: > 512 µg/mL; MIC [28]: 4 µg/mL (≈ 17.2 µM); MIC [29]: 8 µg/mL (≈ 34.4 µM); MIC [30]: 8 µg/mL (≈ 34.4 µM); MIC [31]: 8 µg/mL (≈ 34.4 µM); MIC [32]: 4 µg/mL (≈ 17.2 µM); MIC [33]: 4 µg/mL (≈ 17.2 µM)
O=C(O)c1cn(C2CC2)c2cc(N3CCNCC3)c(F)cc2c1=O [CIPROFLOXACIN]	128 (≈ 386 µM)	128 (≈ 386 µM)	64 (≈ 193 µM)	64 (≈ 193 µM)	64 (≈ 193 µM)	32 (≈ 96.6 µM)	32 (≈ 96.6 µM)	16 (≈ 48.3 µM)	16 (≈ 48.3 µM)	8 (≈ 24.1 µM)	8 (≈ 24.1 µM)	4 (≈ 12.1 µM)	32 (≈ 96.6 µM)	32 (≈ 96.6 µM)	32 (≈ 96.6 µM)	32 (≈ 96.6 µM)	8 (≈ 24.1 µM)	4 (≈ 12.1 µM)	2 (≈ 6.04 µM)	2 (≈ 6.04 µM)	MIC [21]: 2 µg/mL (≈ 6.04 µM); MIC [22]: 1 µg/mL (≈ 3.02 µM); MIC [23]: 0.125 µg/mL (≈ 0.377 µM); MIC [24]: < 0.0312 µg/mL; MIC [25]: < 0.0312 µg/mL; MIC [26]: 1 µg/mL (≈ 3.02 µM); MIC [27]: 0.5 µg/mL (≈ 1.51 µM); MIC [28]: < 0.0312 µg/mL; MIC [29]: < 0.0312 µg/mL; MIC [30]: < 0.0312 µg/mL; MIC [31]: 1 µg/mL (≈ 3.02 µM); MIC [32]: 0.125 µg/mL (≈ 0.377 µM); MIC [33]: < 0.0312 µg/mL; MIC [34]: 4 µg/mL (≈ 12.1 µM); MIC [35]: 8 µg/mL (≈ 24.1 µM); MIC [36]: 16 µg/mL (≈ 48.3 µM); MIC [37]: 32 µg/mL (≈ 96.6 µM); MIC [38]: 16 µg/mL (≈ 48.3 µM)
